# Screening results from PubChem BioAssay.
# Platelet DG rel: modulates dense granule release in human platelets; AID 1663; inhibition, %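 (compounds screened at 7.5 µM in platelet-rich plasma)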; human platelet-rich plasma, SFLLRN dense granule ATP release, luminescence; 300,000 tested, 0.22% active;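 active = mean replicate score, as percent of positive control, at or above 50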
# SENP1 inh: inhibitors of human SENP1 SUMO protease catalytic domain; Q9P0U3; recombinant SENP1 catalytic domain, CyPet-SUMO1-YPet FRET cleavage; inhibition, % at 10 µM; 360,000 tested, 0.21% active; AID 624204;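 active = inhibition at least 30% at 10 µM, raw YFP signal under a set limit, fluorescence ratio 0.5 to 1.5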;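 also: 0% = enzyme with DMSO and 100% = no enzyme wells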
#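 system = hSENP1 catalytic domain, recombinant | reagent = SFCypet-SUMO1-SFYpet substrate at 25 nM | doses = one dose per compound, 10 µM, 0.5% DMSO | incubation = enzyme reaction for 50 min at room temperature, dark | measured by = FRET, CFP and YFP emission | controls = no-enzyme low, enzyme-DMSO high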
# SENP8 block-1: SENP8 (human) protease inhibition | Q96LD8 | recombinant SENP8, Nedd8 substrate fluorescence | inhibition, % at 20 µM | 360,000 tested, 0.64% active | AID 602440; in the data active = inhibition mostly above about 40%, no sharp cut-off; inactive = mostly below about 27%
# SENP6 block: blocks the human protease SENP6. Q9GZR1. Recombinant SENP6 catalytic domain, aminoluciferin luminescence. inhibition, % at 10 µM. 330,000 tested, 1.8% active. AID 2599;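 active = inhibition above about 50% at the single tested dose, limit read from the data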;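 also: plate controls were DMSO wells with enzyme for no effect and DMSO wells lacking enzyme for full effect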
# Target sequence (Q9GZR1 628-1112 limits assumed): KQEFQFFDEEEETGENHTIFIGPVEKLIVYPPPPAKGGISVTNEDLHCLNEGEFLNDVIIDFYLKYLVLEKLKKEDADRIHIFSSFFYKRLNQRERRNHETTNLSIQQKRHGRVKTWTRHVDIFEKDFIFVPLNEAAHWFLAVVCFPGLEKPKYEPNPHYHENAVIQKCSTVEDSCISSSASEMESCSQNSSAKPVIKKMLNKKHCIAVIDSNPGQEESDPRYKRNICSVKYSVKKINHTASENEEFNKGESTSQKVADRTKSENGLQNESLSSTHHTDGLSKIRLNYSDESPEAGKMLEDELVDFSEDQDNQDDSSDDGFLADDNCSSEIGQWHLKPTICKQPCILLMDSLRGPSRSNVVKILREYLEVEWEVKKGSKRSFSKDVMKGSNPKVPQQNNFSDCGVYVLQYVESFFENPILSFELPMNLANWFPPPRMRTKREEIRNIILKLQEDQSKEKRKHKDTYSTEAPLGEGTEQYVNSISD
# SENP8 block-2: inhibitors of human SENP8 protease. Q96LD8. purified SENP8, Z-RLRGG-aminoluciferin cleavage, luminescence. inhibition, % at 10 µM. 330,000 tested, 1.2% active. AID 2540; in the data active = inhibition above about 50%
# SENP7 inh: blocks the human protease SENP7. recombinant SENP7, Z-RLRGG-aminoluciferin luminescence, 40 min. 330,000 tested, 1.5% active. inhibition, % at 5 µM;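 active = inhibition above about 50% at the single test dose, limit read from the data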;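 also: plate controls were DMSO with enzyme for no effect and no enzyme buffer wells for full effect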
# SENP8 conf: confirmation of human SENP8 protease inhibitors | shares compounds with SENP7 inh | Recombinant SENP8, Z-RLRGG-aminoluciferin luminescence, 60 min | inhibition, % at 12.5 µM | 6,200 tested, 40% active | AID 488912;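 active = mean inhibition across replicates above about 50%, limit read from the data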
# SENP6 conf: human SENP6 inhibition, confirmed; shares compounds with SENP7 inh; recombinant SENP6, Z-RLRGG-aminoluciferin luminescence; inhibition, % at 12.5 µM; 6,200 tested, 58% active; AID 488915
# SENP7 confirm: human SENP7 inhibition, confirmed | recombinant SENP7, Z-RLRGG-aminoluciferin luminescence, 40 min | 6,200 tested, 69% active | inhibition, % at 12.5 µM | shares compounds with SENP7 inh | AID 488917
# Casp3 select: caspase-3 inhibition (SENP selectivity assay). shares compounds with SENP7 inh. purified caspase-3, Z-DEVD-aminoluciferin luminescence, 60 min. inhibition, % at 12.5 µM. 6,200 tested, 60% active;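 active = mean inhibition above about 50%, limit read from the data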;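 also: plate controls were enzyme with DMSO for no effect and wells without caspase-3 for full effect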
# SENP luc ctr: interferes with luciferase luminescence in SENP counter-screen. shares compounds with SENP7 inh. Pre-incubated SENP8/Z-RLRGG-aminoluciferin, luciferase luminescence interference. inhibition, % at 12.5 µM. 6,200 tested, 39% active;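 active = mean inhibition above about 50% when retested at one dose, limit read from the data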;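 also: plate controls were DMSO wells with completed reaction for no effect and substrate without enzyme for full effect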
# * marks the source's active call; other numbers are inactive results; · = no result given. This is a sample that favours compounds with a hit; in the whole collection about 2.6% have one here.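 The calls were made as follows, unless noted: active = mean inhibition above about 50% in the one-dose retest (limit read from the data); inactive = the rest.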
SMILES,Platelet DG rel,SENP1 inh,SENP8 block-1,SENP6 block,SENP8 block-2,SENP7 inh,SENP8 conf,SENP6 conf,SENP7 confirm,Casp3 select,SENP luc ctr
O=C(N=Nc1c(O)[nH]c2ccccc12)c1cccs1,5,3,15,82*,67*,82*,52*,80*,93*,82*,20
COc1ccc(NC(=O)Nc2nccs2)cc1,10,1,4,74*,32,56*,39,41,80*,77*,63*
O=C1/C(=C\c2ccncc2)CCc2ccccc21,32,4,4,57*,14,60*,76*,48,26,6,91*
Cn1cccc1/C=C1\SC(=Nc2ccccc2)NC1=O,-38,-85,18,80*,72*,65*,44,61*,64*,63*,27
Cc1ccc2nc(-c3sc4nc(C)ccc4c3N)[nH]c2c1,0,-18,-253,56*,24,7,50,43,30,12,24
O=C(O)c1cccc(NC(=O)c2cc(NC(=O)c3ccccc3)cc(NC(=O)c3ccccc3)c2)c1,-12,2,0,90*,-2,10,15,8,0,-5,-5
COc1cc2cc(CCCOC(=O)c3cccc(Br)c3)oc(=O)c2cc1OC,·,1,-4,4,0,-4,·,·,·,·,·
C/C(=N\Nc1nccnc1Cl)c1ccc(Br)cc1,17,-2,-29,-10,1,1,·,·,·,·,·
COC(=O)c1ccccc1NC(=S)NC(=O)c1ccc2c(c1)OCO2,-1,4,-394,5,0,-6,·,·,·,·,·
COc1ccc(/C=N/NC(=O)c2ccc[nH]2)cc1,·,1,6,79*,77*,88*,75*,74*,95*,92*,84*
O=C(NO)c1ccccc1O,-5,1,-5,-6,6,2,·,·,·,·,·
CCN(CC)CCCNC(=O)CC1Sc2ccccc2NC1=O (stereo not given),3,2,31,-10,-1,6,·,·,·,·,·
CCOC(=O)c1nnn(-c2ccc(OC)cc2)c1N,·,2,25,-7,3,7,·,·,·,·,·
COc1ccccc1CNC(=O)COc1ccccc1C(=O)c1cnn(-c2ccccc2)c1,·,-17,-15,51*,25,3,32,26,61*,37,28
C=C(C)c1sc(-c2ccc(Cl)cc2)nc1C,6,3,-255,70*,50,39,-7,41,85*,33,4
COc1c(Cl)cccc1-c1cn2ccccc2n1,24,2,-413,93*,89*,93*,93*,93*,101*,92*,44
COc1cc(/C=N/NC(N)=S)ccc1OCC(=O)Nc1ccc(C)c(C)c1,1,2,-1,3,-2,-8,·,·,·,·,·
O=C(Nc1ccccc1)Nc1cccc(Cl)c1,-4,2,15,60*,35,55*,58*,58*,86*,44,71*
O=C1C(=Cc2cccs2)C(=O)c2ccccc21,-5,2,10,31,10,12,·,·,·,·,·
CSc1ccc(/C=N/NC(=O)c2ccccc2Cl)cc1,1,1,-53,-40,-11,6,·,·,·,·,·
O=C(/C=C/c1ccc(Br)cc1)NC(=O)c1ccccc1O,0,-4,-32,87*,78*,64*,-4,55*,79*,10,24
